Reference: ChEMBL document CHEMBL4480417, “Methylsulfonylated Polyketides Produced by Neosartorya udagawae HDN13-313 via Exogenous Addition of Small Molecules” (J Nat Prod, 2019)
Calls of active or inactive are those of the source. No cut-off for these calls is given here.

What was measured:
HL-60 = test: Cytotoxicity against human HL60 cells at 30 uM after 72 hrs by MTT assay; type: cell-based; settings: hl-60, 72 h
HCT-116 = test: Cytotoxicity against human HCT116 cells at 30 uM after 72 hrs by MTT assay; type: cell-based; settings: hct-116, 72 h
K562 = test: Cytotoxicity against human K562 cells at 30 uM after 72 hrs by MTT assay; type: cell-based; settings: k562, 72 h
HeLa = test: Cytotoxicity against human HeLa cells at 30 uM after 72 hrs by MTT assay; type: cell-based
HepG2 = test: Lipid lowering activity in human HepG2 cells assessed as reduction in oleic acid-induced lipid accumulation at 10 uM after 24 hrs by oil red O staining based spectrophotometric method; type: functional, cell-based
Method in brief: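 HepG2 cells in log phase seeded at 1.2 × 10^4 cells/well, grown 12 h to 70–80% confluence, then serum-starved 12 h in serum-free DMEM. Oleic acid added (final 80 μM) with test agent or simvastatin (final 10 μM), 24 h. Blank: DMEM only; OA alone as negative control. Cells fixed in 4% paraformaldehyde, rinsed with 60% 2-propanol, stained with 0.3% Oil Red O for 1 h, dye dissolved in DMSO, OD 358 nm; ≥3 experiments, mean ± SEM.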

Row | SMILES | Activity (HL-60) | Activity (HCT-116) | Activity (K562) | Activity (HeLa) | Activity (HepG2)
1 | COc1cc(S(C)(=O)=O)cc2c(=O)oc3cc(CO)cc(O)c3c(=O)c12 | Non-Toxic | Non-Toxic | Non-Toxic | Non-Toxic | Active
2 | COc1c(O)ccc2c(=O)oc3cc(CO)cc(O)c3c(=O)c12 | Non-Toxic | Non-Toxic | Non-Toxic | Non-Toxic | –
3 | CCC(C)(C)C(=O)O[C@H]1C[C@@H](C)C=C2C=C[C@H](C)[C@H](CC[C@@H]3C[C@@H](O)CC(=O)O3)[C@H]21 | – | – | – | – | Active
4 | COc1c(O)c(O)c(C)c(S(C)(=O)=O)c1O | Non-Toxic | Non-Toxic | Non-Toxic | Non-Toxic | –
